Experimental data reported in ChEMBL document CHEMBL1250446, “Novel targets for Huntington's disease in an mTOR-independent autophagy pathway” (Nat Chem Biol, 2008).
Active and inactive are the calls of the source. No cut-off for these calls is given here.

Assays:
[1] = test system: SK-N-SH; test: Induction of autophagy in human SK-N-SH cells expressing EGFP-HDQ74 assessed as reduction in EGFP-HDQ74 aggregation at 500 uM after 48 hrs by densitometric analysis; format: functional, cell-based
[2] = test system: PC-12; test: Induction of autophagy in rat stable inducible PC12 cells expressing A53T alpha-synuclein assessed as A53T alpha-synuclein clearance at 500 uM after 24 hrs by densitometric analysis; format: functional, cell-based
Summary of the method: (§1)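 Inducible PC12 A53T α-synuclein (HA) cells induced with 1 μg/ml doxycycline for 48 h. Doxycycline then removed for 24 h with compound or DMSO. Remaining protein measured by anti-HA immunoblot, densitometry relative to actin.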

[3] = test system: SK-N-MC; test: Cytotoxicity against human SK-N-MC cells expressing EGFP-HDQ74 at 1 uM after 48 hrs; format: cell-based
[4] = test system: SK-N-SH (Homo sapiens); test: Induction of autophagy in human SK-N-SH cells expressing EGFP-HDQ74 assessed as reduction in EGFP-HDQ74 aggregation at 1 uM after 48 hrs by densitometric analysis
[5] = test system: HeLa; test: Induction of autophagy in human HeLa cells expressing EGFP-LC3 assessed as increase in LC3-2 level at 400 nM in presence of erythro-9-(3-(2-hydroxynonyl)adenine; format: functional, cell-based
[6] = test system: SK-N-MC; test: Induction of autophagy in Atg positive human SK-N-MC cells expressing EGFP-HDQ74 at 1 uM after 48 hrs; format: functional, cell-based
[7] = organism: Danio rerio; test: Protection of neurodegeneration in zebrafish Huntington's disease model expressing EGFP-tagged huntingtin exon with EGFP-HDQ71 in rod photoreceptor assessed as loss of rhodopsin expression at 3 uM
[8] = organism: Danio rerio; test: Protection of neurodegeneration in zebrafish Huntington's disease model expressing EGFP-tagged huntingtin exon with EGFP-HDQ71 in rod photoreceptor assessed as decrease in […] aggregation at 3 uM
[9] = organism: Mus musculus; test: Induction of autophagy in Atg deficient mouse […] expressing EGFP-HDQ74 at 1 uM after 48 hrs; format: functional
[10] = organism: Danio rerio; test: Protection of neurodegeneration in zebrafish Huntington's disease model expressing EGFP-tagged huntingtin exon with EGFP-HDQ71 in rod photoreceptor assessed as decrease in […] aggregation at 3 uM; format: functional, organism-based
Summary of the method: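 Transgenic zebrafish larvae raised in PTU to 3 d.p.f., then dark-reared 3–9 d.p.f. with drug in E3 medium (pH 7.2), refreshed daily. Fixed fish were cryosectioned at 12 μm and aggregates counted over 96 μm of the central eye. Means from 10 fish per group; ANOVA with Dunnett's test.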

[11] = test system: SK-N-SH; test: Induction of autophagy in human SK-N-SH cells expressing EGFP-HDQ74/m-calpain assessed as inhibition of EGFP-HDQ74 aggregation at 1 uM after 48 hrs; format: functional, cell-based
[12] = organism: Danio rerio; test: Protection of neurodegeneration in zebrafish Huntington's disease model expressing EGFP-tagged huntingtin exon with EGFP-HDQ71 in rod photoreceptor assessed as induction of rhodopsin expression at 3 uM; format: functional, organism-based
Summary of the method: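 Zebrafish larvae dark-reared 3–9 d.p.f. with drug in E3, refreshed daily, then lysed in RIPA/DTT. Western blot with anti-rhodopsin (Zpr3, 1:1000), anti-Zpr1 and anti-EGFP antibodies; ECL detection.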

[13] = test system: COS-7; test: Induction of autophagy in african green monkey COS7 cells expressing EGFP-HDQ74/m-calpain assessed as decrease in EGFP-HDQ74 aggregation at 500 uM after 48 hrs; format: functional, cell-based; details: Chlorocebus aethiops
[14] = test system: COS-7; test: Inhibition of Gsalpha in african green monkey COS7 cells expressing EGFP-HDQ74/m-calpain assessed as increase in LC3-2 level by autophagy induction assay; format: functional, cell-based; details: Chlorocebus aethiops
[15] = test system: SK-N-SH (Homo sapiens); test: Induction of autophagy in human SK-N-SH cells assessed as increase in LC3-2 level at 3 uM after 24 hrs by immunoblotting analysis
[16] = test system: PC-12; test: Induction of autophagy in rat stable inducible PC12 cells expressing EGFP-HDQ74 and endogenously I1R assessed as decrease in EGFP-HDQ74 aggregation at 1 uM after 24 hrs by densitometric analysis; format: functional, cell-based
[17] = test system: PC-12; test: Induction of autophagy in rat stable inducible PC12 cells assessed as increase in LC3-2 level after 24 hrs by immunoblotting analysis; format: functional, cell-based
Summary of the method: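 Endogenous LC3-II in PC12 cells after 24 h exposure; immunoblot densitometry relative to actin.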

[18] = test system: PC-12; test: Induction of autophagy in rat stable inducible PC12 cells expressing A53T alpha-synuclein and endogenously I1R assessed as increase in A53T alpha-synuclein clearance at 1 uM after 24 hrs by densitometric analysis; format: functional, cell-based; summary of the method: as §1
[19] = test system: SK-N-MC; test: Induction of autophagy in human SK-N-MC cells expressing A53T alpha-synuclein and endogenously I1R/alpha2 AR assessed as increase in A53T alpha-synuclein clearance at 1 uM after 24 hrs by densitometric analysis; format: functional, cell-based
[20] = test system: SK-N-MC; test: Induction of autophagy in human SK-N-MC cells expressing EGFP-HDQ74 and endogenously I1R/alpha2 AR assessed as decrease in EGFP-HDQ74 aggregation at 1 uM after 24 hrs by densitometric analysis; format: functional, cell-based

CCCC(=O)Nc1ncnc2c1ncn2[C@@H]1O[C@@H]2COP(=O)(O)O[C@H]2[C@H]1OC(=O)CCC
Activity [1]: inactive
Activity [2]: inactive

CN(C)C(=O)C(CCN1CCC(O)(c2ccc(Cl)cc2)CC1)(c1ccccc1)c1ccccc1 [LOPERAMIDE]
Activity [3]: Non-toxic
Activity [4]: Active

CCCCCC[C@@H]([C@@H](C)O)n1cnc2c(N)ncnc21 (relative stereo)
Activity [5]: inactive

CCCCc1oc2ccccc2c1C(=O)c1cc(I)c(OCCN(CC)CC)c(I)c1 [AMIODARONE]
Activity [3]: Non-toxic
Activity [4]: Active

Clc1cccc(Cl)c1NC1=NCCN1
Activity [6]: Active
Activity [7]: inactive
Activity [8]: Active
Activity [9]: inactive
Activity [4]: Active
Activity [10]: Active
Activity [11]: inactive
Activity [12]: Active

COCCOC(=O)C1=C(C)NC(C)=C(C(=O)OC(C)C)C1c1cccc([N+](=O)[O-])c1 (centres undefined) [NIMODIPINE]
Activity [3]: Non-toxic
Activity [4]: Active

O=C(Nc1cc(C(=O)Nc2ccc(S(=O)(=O)O)cc2S(=O)(=O)O)cc(C(=O)Nc2ccc(S(=O)(=O)O)cc2S(=O)(=O)O)c1)Nc1cc(C(=O)Nc2ccc(S(=O)(=O)O)cc2S(=O)(=O)O)cc(C(=O)Nc2ccc(S(=O)(=O)O)cc2S(=O)(=O)O)c1
Activity [13]: Active
Activity [14]: Active

Nc1cc(N2CCCCC2)nc(N)[n+]1[O-] [MINOXIDIL]
Activity [3]: Non-toxic
Activity [6]: Active
Activity [9]: inactive
Activity [4]: Active
Activity [15]: Active

C1COC(NC(C2CC2)C2CC2)=N1
Activity [16]: Active
Activity [17]: Dose-dependent effect
Activity [18]: Active
Activity [19]: Active
Activity [20]: Active
